Screening data from PubChem BioAssay.
A selection: hits, their analogues and other compounds. The true share with any hit is near 3.8%.
T cell modulator = modulators of CD8 T cell-vesicle binding, primary screen, mouse 2C CD8+ T cells, flow cytometry | 2C CD8+ T cell-vesicle binding; active compounds read low | response (vesicle binding), % at 7 µM | 0.068% of 330,000 active;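 active means response, share of CD8 T cells binding vesicles, and their 90th percentile fluorescence all below set limits, cut at about 80% in these data, passing the limit was not always enough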;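 further: values below 100% mean blocked vesicle binding to the CD8+ T cells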
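Assay system: 2C TCR transgenic mouse naive CD8+ T cells, MACS-purified | Read-out: CD8+ gate FL2 mean fluorescence as % of same-row positive control | Signal: High-throughput flow cytometry with anti-B7-1 and anti-CD8 staining | Timing: Binding step 1.5 h, 37 °C, antibody labelling 20 min, ice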
rCAG RNA binder = binders of r(CAG) RNA repeats, primary screen, biochemical, fluorescence | inhibition, % at 3 µM | 1.3% of 370,000 active | r(CAG) RNA repeat, TO-PRO-1 dye displacement fluorescence;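 active means inhibition above the plate cutoff, the mean of all test compounds on that plate plus 3 SD, cut at about 35% in these data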;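 further: higher means more dye released from RNA so lower well fluorescence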
Exocytosis inh = LAMP-1 surface exposure blockers, TALL-104 cells – cell-based, flow cytometry, MLPCN library, primary screen; TALL-104 LAMP-1 surface exposure; cells stimulated with thapsigargin and PMA; inhibition, % at 10 µM; 0.66% of 360,000 active; AID 651702, 2012;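 active means inhibition above about 55%, limit read from the data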
V-ATPase pHluor = regulators of yeast V-ATPase proton pumping, primary screen, pHLuorin cytosolic pH fluorescence; S. cerevisiae; response, % at 10 µM; 0.37% of 350,000 active; in the data active means response mostly above about 7.3%, no sharp cut-off; inactive means mostly below about 5.4%; further: actives read high
MPTP block = mitochondrial permeability transition pore inhibitors, primary screen, biochemical, isolated mouse mitochondria, absorbance. Ca2+ swelling absorbance, 30 min. inhibition, % at 10 µM. 1.4% of 360,000 active;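 active means inhibition of 50% or more, scaled per plate between neutral and stimulator controls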
B2AR ag = beta2AR agonists driving receptor internalization, primary screen, cell-based, FAP fluorogen, flow cytometry | Beta-2 adrenergic receptor (Homo sapiens), P07550 | Am2.2-beta2AR cells | response, % (concentration not given with the values) | 0.43% of 340,000 active | AID 504454, 2011;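 active means response above a set limit, near 3 SD of response in nonfluorescent compounds, cut at about 42% in these data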
Target sequence (P07550 whole entry, looked up): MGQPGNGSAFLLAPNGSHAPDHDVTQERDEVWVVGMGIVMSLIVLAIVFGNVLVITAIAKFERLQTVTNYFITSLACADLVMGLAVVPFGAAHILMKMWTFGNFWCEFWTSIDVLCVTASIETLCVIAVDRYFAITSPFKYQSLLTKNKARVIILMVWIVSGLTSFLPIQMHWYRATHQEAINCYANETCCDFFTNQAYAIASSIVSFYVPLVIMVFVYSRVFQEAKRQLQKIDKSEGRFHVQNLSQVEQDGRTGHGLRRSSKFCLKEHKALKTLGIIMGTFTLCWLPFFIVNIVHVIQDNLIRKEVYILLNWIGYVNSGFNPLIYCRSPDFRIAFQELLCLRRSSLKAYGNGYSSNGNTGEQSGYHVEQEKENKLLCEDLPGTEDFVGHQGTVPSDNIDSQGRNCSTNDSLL
Rh123 counter = fluorescence retest of MPTP screen hits in isolated mitochondria, single concentration | shares compounds with MPTP block | membrane potential, Rhodamine 123 fluorescence | inhibition, % at 10 µM | 78% of 5,000 active; in the data active means inhibition above about 22%
MPTP swell DR = mitochondrial permeability transition pore inhibitors, dose response, biochemical, absorbance, uHTS hits; shares compounds with MPTP block; isolated mitochondria swelling; IC50, µM; 58% of 780 active; AID 651561, 2012; in the data active means IC50 below about 20 µM
MPTP cs DR = fluorescent counter-screen in isolated mitochondria, dose response, counter-screen for MPTP inhibitor project, biochemical, fluorescence, uHTS hits | shares compounds with MPTP block | isolated mitochondria counterscreen, fluorescence read-out | IC50, µM | 49% of 780 active | AID 651564, 2012; in the data active means IC50 below about 80 µM
A number is an active result; n = inactive; x = not tested or not shown.

SMILES	T cell modulator	rCAG RNA binder	Exocytosis inh	V-ATPase pHluor	MPTP block	B2AR ag	Rh123 counter	others
CC(C)(C)c1ccc(NC(=O)COc2ccc(-n3ccnc3)cc2)cc1	n	n	n	n	107.2	n	94.1
Cc1cccc(CCN=c2c([N+](=O)[O-])nn(-c3ccccc3)n2O)c1	n	n	n	n	n	n	x
Cc1cc(/C=N/n2c(COc3ccccc3C)nc3ccccc3c2=O)c(O)c([N+](=O)[O-])c1	n	n	n	n	70	n	39
CC(=O)c1cccc(Nc2nc(-c3cccc([N+](=O)[O-])c3)cs2)c1	n	n	n	n	93.6	n	75.6
CN(c1ccccc1)S(=O)(=O)c1cccc(NC(=O)COc2ccccc2)c1	n	n	n	n	n	n	x
O=C(CCSc1ccccc1Cl)Nc1cccc([N+](=O)[O-])c1	n	n	n	n	89	n	84
O=C1OC2(CCCCC2)OC(=O)C1=CNc1ccc2c(c1)OCO2	n	n	n	n	n	n	x
Cc1nn(-c2ccccc2)nc1C(N)=O	n	n	n	n	n	n	x
CC1=Nc2ccccc2/C1=C\c1nc(-c2ccc(C(F)(F)F)cc2)oc1O	n	n	n	n	n	n	x
O=S(=O)(c1ccc(Br)s1)N1CCN(c2ccnc3cc(Cl)ccc23)CC1	n	n	n	n	64.9	n	36.0
C=CCc1cccc(CNc2cnc3ccccc3c2)c1O	n	n	n	n	88.7	n	84.0
COC(=O)C1CN(C2CCCC2)CCS(=O)(=O)N1Cc1ccc(F)cc1 (configuration not stated)	x	n	x	x	x	x	x
CCOc1ccc(C(=O)Nc2ccc(N3CCN(C)CC3)cc2)cc1Br	n	n	n	n	60	n	n	MPTP swell DR=18;MPTP cs DR=n
CC(C)CCNC(=S)Nc1ccc(Br)cc1	n	n	n	n	100	n	88
Cc1cc(C)c(OCCOCCN2CCCC2)c(C)c1	n	n	n	n	n	n	x
COc1ccc(/C=C2\SC(=S)N(CCC(=O)Nc3ccc(O)cc3)C2=O)cc1	n	n	n	n	n	n	x
Cn1c(O)c(C2=c3ccccc3=NC2=O)[nH]c1=S	n	n	n	n	n	n	x
CCCCCCn1c(NCC)nc2c1c(=O)n(C)c(=O)n2C	n	n	n	n	56	n	86
CCCOc1ccc(C(=O)N2CCC(Oc3cccnc3)CC2)cc1	x	n	x	x	x	x	x
CCN1/C(=C/c2sc(-c3ccccc3C)c[n+]2C)Sc2ccccc21	x	n	n	n	95.0	n	107.3
CCOC(=O)Nc1sc2c(c1C(=O)OCC)CCC2	n	n	n	n	n	n	x
Cc1cccc(NC(=O)C2(c3ccccc3)CC2(Cl)Cl)c1 (configuration not stated)	n	n	n	n	n	n	x
COc1ccc(-c2nc3ccc(C(=O)NCCCN4CCOCC4)cc3nc2-c2ccc(OC)cc2)cc1	n	n	n	n	84	n	n	MPTP swell DR=4.9;MPTP cs DR=n
Cc1csc(SCC(=O)NCc2ccccc2)n1	n	n	n	n	n	n	x
COc1ccc(NS(=O)(=O)c2ccc(Br)cc2)cn1	n	n	n	n	n	n	x
SMILES	T cell modulator	rCAG RNA binder	Exocytosis inh	V-ATPase pHluor	MPTP block	B2AR ag	Rh123 counter	others
COC(=O)[C@]12C[C@H](CC(=O)NCCC(C)C)C(=O)N(CCc3ccc(OC)c(OC)c3)C1=C[C@H](C(C)C)O[C@@H]2C1CC1	x	n	x	x	x	x	x
CCOC(=O)c1cccc(NC(=O)CN(C)S(=O)(=O)c2ccc(Br)s2)c1	x	n	x	x	x	x	x
CCc1noc(C)c1C(=O)N1CCN(CC(=O)OC)CC1	x	n	x	x	x	x	x
CCOC(=O)C1=C(C)N=c2s/c(=C\c3ccc(OCC(=O)O)cc3)c(=O)n2C1c1ccccc1OC (configuration not stated)	n	n	n	n	n	n	x
NC(=O)CC(NC(=O)Cc1ccc(Br)cc1)c1ccc(N2CCC(Cc3ccccc3)CC2)c([N+](=O)[O-])c1 (configuration not stated)	n	n	n	n	n	n	x
C=CCOC(=O)N[C@@H](c1cccc(OC)c1)[C@@H](C)/C=C/CC(=O)O	x	n	x	x	x	x	x
O=C(NCc1ccc(F)cc1)Nc1cccc(Cl)c1	n	n	n	x	84.7	n	92.5
O=C(Cn1nnc(N2CCCCC2)n1)NN=Cc1ccccc1O	x	n	x	x	x	x	x
CCOc1cc(/C=C2\N=C(SCC)SC2=O)cc([N+](=O)[O-])c1OC(C)=O	n	n	n	n	104	n	37
O=[N+]([O-])c1ccc(O)c(N=Cc2sc3ccccc3c2O)c1	n	n	n	n	60	n	67
Cc1onc(-c2ccccc2)c1C(=O)NNC(=S)NC(=O)/C=C/c1ccccc1	n	n	n	n	93	n	n
CCN=C1S/C(=C\c2cc(OCC)c(O)cc2Br)C(=O)N1CC	n	n	n	n	67	n	71
COc1ccc(O)c(/C=N/NC(=S)NCCc2ccccc2)c1	n	n	n	n	n	n	x
Cc1ccc(C)c(OCC(=O)Nc2nonc2NC(=O)COc2cc(C)ccc2C)c1	n	n	n	n	89.7	n	83.7
COc1ccccc1NS(=O)(=O)c1ccc(Cl)c(NC(=O)c2sc3cc(Cl)ccc3c2Cl)c1	n	n	n	n	n	n	x
CC(Cc1cccs1)NC(=O)Nc1ccc(Cl)c(Cl)c1 (configuration not stated)	n	n	n	n	96	n	94
CSCCC(NC(=O)c1ccc(Cl)cc1)C(=O)OCC(=O)Nc1ccc(C#N)cc1 (configuration not stated)	n	n	n	n	50	n	44
CC(=O)c1cccc(NC(=O)Nc2ccc3c(c2)N(C)C(=O)CS3)c1	n	n	n	n	90	n	76
O=C(NCCc1ccc(Cl)cc1)Nc1ccc(Cl)cc1	n	n	n	n	78	n	98
O=C(Nc1ccccc1)N1CC=C(c2ccccc2)CC1	n	x	x	x	x	x	x
C=CCN1C(=O)[C@H](CC(=O)NCCCCc2ccccc2)[C@@]2(C(=O)OCC)CCCC=C12	x	n	x	x	x	x	x
COC(=O)[C@]12C[C@H](CC(=O)NCc3cccc4ccccc34)C(=O)N(Cc3ccco3)C1=C[C@H](COCc1ccccc1)O[C@@H]2C	x	n	x	x	x	x	x
Cc1ccc(NS(=O)(=O)c2sc3ccc(Cl)cc3c2C)cc1	n	n	n	n	66	n	63
COc1ccc(S[C@]2(C(=O)N3CCOCC3)CC(=O)N(c3ccccc3)[C@@H]2c2ccc(OC)cc2)cc1	x	n	x	x	x	x	x
O=C(c1cc2sccc2n1Cc1ccccc1)N1CCN(c2nc3ccccc3s2)CC1	n	n	n	n	102	n	102
COc1ccc(-c2nnc(SCC(=O)N/N=C\C=C/c3ccco3)n2-c2ccc(C)cc2)cc1	x	n	x	x	x	x	x
CCOc1ccc(CN(C)c2ccc(S(=O)(=O)N3CCN(C)CC3)cc2[N+](=O)[O-])cc1OC	n	x	n	n	55	n	93
Cc1cccc(OCCCSc2nc3ccccc3[nH]2)c1	n	n	n	n	51	n	64
